Laboratory results from ChEMBL document CHEMBL1132257, “Apstatin analogue inhibitors of aminopeptidase P, a bradykinin-degrading enzyme” (J Med Chem, 1999).

Experiments:
Xaa-Pro aminopeptidase 1 [1] = target: T1, Xaa-Pro aminopeptidase 1 (Homo sapiens, UniProt Q9NQW7); assay: Inhibition against cytosolic Aminopeptidase P from human heart.
Procedure, shortened: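 Human heart homogenate in 0.1 M potassium phosphate pH 6.8: the 40000g supernatant, or enzyme partly purified on TNB-thiol agarose with dithiothreitol elution and exchange into Hepes. Assayed with 0.5 mM Arg-Pro-Pro, 0.1 M Hepes pH 8.0; arginine measured by fluorescence. IC50 by linear regression, 10 concentrations in triplicate.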

[2] = Inhibition against Aminopeptidase P from Escherichia coli.
Procedure, shortened: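 Recombinant E. coli AP-P, preincubated with 0.73 mM MnCl2 (0.02 mM residual in assay). Hydrolysis of 0.5 mM Arg-Pro-Pro in 0.1 M Hepes pH 8.0 tracked by fluorescence of free arginine. IC50 by linear regression of rate vs log inhibitor concentration over 10 concentrations, triplicate each.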

Xaa-Pro aminopeptidase 1 [3] = target: T1, Xaa-Pro aminopeptidase 1; assay: Inhibition against Aminopeptidase P from human platelets.
Procedure, shortened: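 Enzyme from human platelets: washed in PBS with prostacyclin, freeze-thawed, sonicated; the 43000g 2 h supernatant was used. Substrate 0.5 mM Arg-Pro-Pro, 0.1 M Hepes pH 8.0, fluorimetric arginine read-out. IC50 from triplicate rates at 10 concentrations, by linear regression of rate vs log concentration.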

[4] = Inhibition against Aminopeptidase P from bovine.; assay type: single protein
Procedure, shortened: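 Source was bovine lung membrane-bound enzyme purified to homogeneity. Substrate 0.5 mM Arg-Pro-Pro, 0.1 M Hepes pH 8.0, with fluorimetric detection of released arginine. IC50 by linear regression of rate vs log [inhibitor] (linear part), using 10 concentrations near a preliminary estimate, in triplicate.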

Xaa-Pro aminopeptidase 2 [5] = target: T2, Xaa-Pro aminopeptidase 2 (Rattus norvegicus, UniProt Q99MA2); assay: Activity against membrane bound rat aminopeptidase P
T2 sequence (Q99MA2 whole entry): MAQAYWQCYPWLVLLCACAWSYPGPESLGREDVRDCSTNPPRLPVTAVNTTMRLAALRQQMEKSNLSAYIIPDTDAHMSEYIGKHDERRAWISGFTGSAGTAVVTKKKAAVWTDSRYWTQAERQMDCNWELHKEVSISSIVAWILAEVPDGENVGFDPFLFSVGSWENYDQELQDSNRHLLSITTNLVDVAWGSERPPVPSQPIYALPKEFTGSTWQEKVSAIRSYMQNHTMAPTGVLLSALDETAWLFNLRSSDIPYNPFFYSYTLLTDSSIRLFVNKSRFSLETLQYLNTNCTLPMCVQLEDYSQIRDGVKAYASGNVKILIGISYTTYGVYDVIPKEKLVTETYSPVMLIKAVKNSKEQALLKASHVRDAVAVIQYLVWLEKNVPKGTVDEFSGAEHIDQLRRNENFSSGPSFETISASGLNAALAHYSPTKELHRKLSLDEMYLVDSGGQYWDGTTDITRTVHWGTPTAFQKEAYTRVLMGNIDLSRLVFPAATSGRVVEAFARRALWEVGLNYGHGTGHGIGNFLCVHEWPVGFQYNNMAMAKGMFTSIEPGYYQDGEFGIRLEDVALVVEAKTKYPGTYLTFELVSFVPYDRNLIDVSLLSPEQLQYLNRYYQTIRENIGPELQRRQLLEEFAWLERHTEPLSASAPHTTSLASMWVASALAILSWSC
Procedure, shortened: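 Membrane-bound AP-P purified to homogeneity from rat lung; 0.5 mM Arg-Pro-Pro substrate in 0.1 M Hepes, pH 8.0; free arginine release read by fluorescence. IC50 from 10 inhibitor concentrations around an approximate value, each in triplicate, by linear regression of the linear portion of rate vs log inhibitor concentration.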

Xaa-Pro aminopeptidase 2 [6] = target: Xaa-Pro aminopeptidase 2 (Homo sapiens, UniProt O43895); assay: Inhibition against membrane bound human aminopeptidase P
Procedure, shortened: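 Partially purified membrane-bound AP-P from human or cynomolgus lung, released from microsomes by phosphatidylinositol-specific phospholipase C and then centrifuged. Triplicate rates at 10 inhibitor levels; IC50 by linear regression of the linear part of the rate vs log concentration plot.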

T1 sequence (Q9NQW7 whole entry): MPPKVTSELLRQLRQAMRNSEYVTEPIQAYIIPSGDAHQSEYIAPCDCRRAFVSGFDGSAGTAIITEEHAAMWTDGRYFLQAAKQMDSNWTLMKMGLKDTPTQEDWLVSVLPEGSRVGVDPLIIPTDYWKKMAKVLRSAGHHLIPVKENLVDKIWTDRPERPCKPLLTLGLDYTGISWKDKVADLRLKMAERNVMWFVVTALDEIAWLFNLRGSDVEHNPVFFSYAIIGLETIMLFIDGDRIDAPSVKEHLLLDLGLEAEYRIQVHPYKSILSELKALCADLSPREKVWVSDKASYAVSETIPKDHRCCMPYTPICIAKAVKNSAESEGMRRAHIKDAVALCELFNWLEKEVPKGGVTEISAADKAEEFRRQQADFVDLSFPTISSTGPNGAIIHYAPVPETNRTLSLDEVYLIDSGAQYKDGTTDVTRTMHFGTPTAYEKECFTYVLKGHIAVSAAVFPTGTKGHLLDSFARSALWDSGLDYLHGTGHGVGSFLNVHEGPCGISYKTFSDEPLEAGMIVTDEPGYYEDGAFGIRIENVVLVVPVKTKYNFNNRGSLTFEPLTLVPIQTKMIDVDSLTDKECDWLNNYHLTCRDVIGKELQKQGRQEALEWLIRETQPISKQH
Sequence of Xaa-Pro aminopeptidase 2 (Homo sapiens, UniProt O43895) (O43895 whole entry): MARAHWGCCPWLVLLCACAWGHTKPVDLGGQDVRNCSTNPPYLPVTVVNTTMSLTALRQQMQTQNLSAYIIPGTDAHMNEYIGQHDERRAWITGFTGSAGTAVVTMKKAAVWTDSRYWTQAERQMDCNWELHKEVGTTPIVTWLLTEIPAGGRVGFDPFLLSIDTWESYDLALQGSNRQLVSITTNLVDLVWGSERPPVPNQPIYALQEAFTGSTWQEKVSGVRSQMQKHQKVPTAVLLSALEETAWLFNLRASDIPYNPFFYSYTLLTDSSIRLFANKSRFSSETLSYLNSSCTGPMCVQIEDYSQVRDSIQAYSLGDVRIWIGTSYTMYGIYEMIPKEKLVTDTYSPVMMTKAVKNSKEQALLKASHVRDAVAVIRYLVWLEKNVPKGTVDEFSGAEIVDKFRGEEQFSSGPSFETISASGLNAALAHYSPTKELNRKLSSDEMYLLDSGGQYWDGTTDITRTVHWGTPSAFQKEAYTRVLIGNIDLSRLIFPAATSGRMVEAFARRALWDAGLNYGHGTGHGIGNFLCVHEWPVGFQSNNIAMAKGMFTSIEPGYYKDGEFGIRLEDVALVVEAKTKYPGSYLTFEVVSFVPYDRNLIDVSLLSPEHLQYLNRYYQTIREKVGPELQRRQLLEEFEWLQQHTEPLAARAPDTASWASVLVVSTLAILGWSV

SMILES	IC50 (Xaa-Pro aminopeptidase 1 [1])	IC50 [2]	IC50 (Xaa-Pro aminopeptidase 1 [3])	IC50 [4]	IC50 (Xaa-Pro aminopeptidase 2 [5])	IC50 (Xaa-Pro aminopeptidase 2 [6])
C[C@H](NC(=O)[C@@H]1CCCN1C(=O)[C@@H]1C[C@@H](O)CN1C(=O)[C@@H](O)[C@H](N)Cc1ccccc1)C(N)=O	> 2000 µM	160 µM	> 2000 µM	> 2000 µM		
C[C@H](NC(=O)[C@@H]1CCCN1C(=O)C1CCCC1S)C(N)=O (stereo in doubt; 13)	53 µM	> 3000 µM		300 µM	150 µM	390 µM
C[C@H](NC(=O)[C@@H]1CCCN1C(=O)C1CCCCC1C(=O)NO)C(N)=O (stereo in doubt; 16)	> 5000 µM	2000 µM		> 5000 µM		
C[C@H](NC(=O)[C@@H]1CCCN1C(=O)C1CCCCC1C(=O)NO)C(N)=O (stereo in doubt; 15)	> 2000 µM	> 2000 µM		> 500 µM		
C[C@H](NC(=O)[C@@H]1CCCN1C(=O)C1CCCCC1C(=O)NO)C(N)=O (stereo in doubt; 14)	> 3000 µM	130 µM		50 µM		
C[C@H](NC(=O)[C@@H]1CCCN1C(=O)[C@@H]1CSCN1C(=O)[C@@H](O)[C@H](N)Cc1ccccc1)C(N)=O	82 µM	41 µM		34 µM		
NC(=O)[C@@H]1CCCN1C(=O)[C@@H]1CCCN1C(=O)[C@@H](O)[C@H](N)Cc1ccccc1	45 µM	16 µM	250 µM	1300 µM		
C[C@H](NC(=O)[C@@H]1CCCN1C(=O)C1CCCC1S)C(N)=O (stereo in doubt; 12)	6.3 µM			10 µM	3.4 µM	29 µM
C[C@H](NC(=O)[C@@H]1CCCN1C(=O)[C@@H]1CCCN1C(=O)[C@@H](O)[C@H](N)Cc1ccccc1)C(N)=O	21 µM	9 µM	18 µM	9.4 µM		
